Common to all, as to assay type: functional, cell-based
Assay [1] concerns A549. The experiment in a line: Cytotoxicity against human A549 cells after 48 hrs. The following applies: A549, 48 h. The procedure, abridged:
(§1)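 MTT colorimetric assay. Cells were kept in RPMI-1640 with 10% fetal bovine serum at 37 °C, 5% CO2, humidified. They were seeded at 6 × 10^4 cells/mL and allowed to attach for 24 h. Diluted samples were then added for 48 h. MTT (0.5 mg/mL) was added for 3 h, and optical density was read at 550 nm.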

Assay [2] deals with BGC-823. Kind of assay: Cytotoxicity against human BGC823 cells after 48 hrs. To be noted: BGC-823, 48 h. The method, boiled down: as §1
In assay [3] the test system is K562. Kind of assay: Cytotoxicity against human K562 cells after 48 hrs. The following applies: K562, 48 h. The method, boiled down: as §1

The structures appear in SMILES notation.

Eleven compounds from ChEMBL document CHEMBL1145455, “Cytotoxic withanolides from the flowers of Datura metel” (J Nat Prod, 2007) can be followed below.

Usually IC50 stands for the concentration at which inhibition is half-maximal. The low end stands for higher potency, the high end for lower potency.

On to `C=C1C(=O)O[C@@H]2C[C@]1(C)OC[C@H]2[C@H]1CC[C@H]2[C@@H]3CC=C4CC=CC(=O)[C@]4(C)[C@H]3C[C@@H](O)[C@]12C` [WITHAMETELIN L], for which the results for the IC50 in assay [1], in assay [2] and in assay [3] were 2000 nM, 1600 nM and 550 nM, respectively.
As for `C=C1C(=O)O[C@@H]2C[C@@]1(C)OC[C@H]2C1CCC2C3C[C@H]4OC(=O)CC=CC4=C(C)C3CCC21C` (stereo partly drawn) [1,10-SECO-WITHAMETELIN B], the IC50 in assay [1], in assay [2] and in assay [3] was more than 10000 nM throughout.
In the case of `C=C1C(=O)O[C@@H]2C[C@@]1(C)OC[C@H]2C1CCC2C3C[C@H]4O[C@]45CC=CC(=O)C5(C)C3C[C@@H](O)C21C` (stereo partly drawn) [WITHAMETELIN I], the IC50 is 1200 nM in assay [1], 1300 nM in assay [2] and 50 nM in assay [3].
Take `C=C1C(=O)O[C@@H]2C[C@@]1(C)OC[C@H]2C1CCC2C3CC=C4C=CCC(=O)C4(C)C3C[C@@H](O)C21C` (stereo partly drawn) [WITHAMETELIN M]: the IC50 in assay [1], in assay [2] and in assay [3] was more than 10000 nM throughout.
Turning to `COc1cccc2c1C(=O)c1c(O)c3c(c(O)c1C2=O)C[C@@](O)(C(=O)CO)C[C@@H]3O[C@H]1C[C@H](N)[C@H](O)[C@H](C)O1` [DOXORUBICIN], the IC50 is 750 nM in assay [1], 350 nM in assay [2] and 580 nM in assay [3].
The matching figures for `C=C1C(=O)O[C@@H]2C[C@@]1(C)OC[C@H]2C1CCC2C3C[C@@H](O)C4=CC=CC(=O)C4(C)C3C[C@@H](O)C21C` (stereo partly drawn) [WITHAMETELIN K]: 3500 nM, 1900 nM and 120 nM.
As to `C=C1C(=O)O[C@@H]2C[C@@]1(C)OC[C@H]2C1CCC2C3C[C@H]4OC(=O)CC=CC4=C(C)C3C[C@@H](O)C21C` (stereo partly drawn) [12BETA-HYDROXY-1,10-SECO-WITHAMETELIN B], the 50% inhibitory concentration (IC50) in assay [1], in assay [2] and in assay [3] was more than 10000 nM each time.
Take `C=C1C(=O)O[C@@H]2C[C@@]1(C)OC[C@H]2C1CCC2C3C[C@H](O)[C@]4(O)CC=CC(=O)C4(C)C3CCC21C` (stereo partly drawn) [WITHMETELIN O]: the IC50 in assay [1], in assay [2] and in assay [3] was more than 10000 nM in each case.
In the case of `C=C1C(=O)O[C@@H]2C[C@@]1(C)OC[C@H]2C1CC[C@H]2[C@@H]3C[C@H]4O[C@]45C[C@H](O)CC(=O)C5(C)[C@H]3CCC12C` (stereo partly drawn), the IC50 in assay [1] was found to be 1700 nM; in assay [2], 1000 nM; in assay [3] it was 460 nM.
Turning to `CC1=C(CO[C@@H]2O[C@H](CO)[C@@H](O)[C@H](O)[C@H]2O)C(=O)O[C@@H]([C@@H](CO)C2CCC3C4C[C@@H](O)[C@@]5(O)CC=CC(=O)C5(C)C4CCC32C)C1` (stereo partly drawn) [WITHMETELIN P], the IC50 in assay [1], in assay [2] and in assay [3] was more than 10000 nM throughout.
Turning to `C=C1C(=O)O[C@@H]2C[C@@]1(C)OC[C@H]2C1CCC2C3C[C@@H](O)[C@@]4(O)CC=CC(=O)C4(C)C3C[C@@H](O)C21C` (stereo partly drawn) [WITHAMETELIN J], the IC50 in assay [1] was more than 10000 nM; in assay [2] it was 5200 nM; in assay [3] it was 2500 nM.
